Common to all, as to type: functional
The species entered for assay [1] is Rattus norvegicus. In words: Antiovulatory activity was expressed as the percentage of 12 rats blocked at a dose 0.5 ug. As to conditions: in the assay text read “14 rats” for “12 rats”. In a few lines: (§1)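 Sprague-Dawley rats given peptide by subcutaneous injection at noon on the day of proestrus, in 40% propane-1,2-diol–0.9% saline vehicle. Oviducts examined for ova the following day.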

The species named for assay [2] is Rattus norvegicus. The experiment in a line: Antiovulatory activity was expressed as the percentage of 13 rats blocked at a dose 1 ug. The procedure, abridged:
as §1

For assay [3], the species on record is Rattus norvegicus. In words: Antiovulatory activity was expressed as the percentage of 9 rats blocked at a dose 1 ug. The procedure, abridged:
as §1

For assay [4], the species on record is Rattus norvegicus. The experiment in a line: Antiovulatory activity was expressed as the percentage of 9 rats blocked at a dose 0.5 ug. In a few lines: as §1

Residues, ends and D or L forms follow the SMILES beside them.

Take `CC(=O)N[C@H](Cc1ccc2ccccc2c1)C(=O)N[C@H](Cc1ccc(Cl)cc1)C(=O)N[C@H](Cc1ccc(O)cc1)C(=O)N[C@@H](CO)C(=O)N[C@@H](Cc1ccc(O)cc1)C(=O)N[C@H](CCCN=C(N)N)C(=O)N[C@@H](Cc1ccccc1)C(=O)N[C@@H](CCCN=C(N)N)C(=O)N1CCC[C@H]1C(=O)N[C@H](C)C(N)=O`: in the assay listed under Rattus norvegicus [1], the Antiovulatory activity came to 86%.

`CC(=O)N[C@H](Cc1ccc2ccccc2c1)C(=O)N[C@H](Cc1ccc(Cl)cc1)C(=O)N[C@H](Cc1c[nH]c2ccccc12)C(=O)N[C@@H](CO)C(=O)N[C@@H](Cc1ccc(O)cc1)C(=O)N[C@H](CCCN=C(N)N)C(=O)N[C@@H](CC(C)C)C(=O)N[C@@H](CCCN=C(N)N)C(=O)N1CCC[C@H]1C(=O)N[C@H](C)C(N)=O` (HELM PEPTIDE1{[ac].[O=C([C@@H](Cc1ccc2ccccc2c1)N[*:1])[*:2]].[O=C([C@@H](Cc1ccc(Cl)cc1)N[*:1])[*:2]].[dW].S.Y.[dR].L.R.P.[dA].[am]}$$$$V2.0) displayed an Antiovulatory activity in the assay listed under Rattus norvegicus [2] of 77%.

For the compound `CC(=O)N[C@H](Cc1ccc2ccccc2c1)C(=O)N[C@H](Cc1ccccc1)C(=O)N[C@H](Cc1ccccc1)C(=O)N[C@@H](CO)C(=O)N[C@@H](Cc1ccc(O)cc1)C(=O)N[C@H](CCCN=C(N)N)C(=O)N[C@@H](Cc1ccccc1)C(=O)N[C@@H](CCCN=C(N)N)C(=O)N1CCC[C@H]1C(=O)N[C@H](C)C(N)=O` (HELM PEPTIDE1{[ac].[O=C([C@@H](Cc1ccc2ccccc2c1)N[*:1])[*:2]].[dF].[dF].S.Y.[dR].F.R.P.[dA].[am]}$$$$V2.0), the figures for the Antiovulatory activity in the assay filed under Rattus norvegicus [3] and in the assay filed under Rattus norvegicus [4] were 100% and 56%, respectively.
